Screening results: PubChem, Sanford-Burnham Center for Chemical Genomics
The list is a sample of the results.
Apaf-1 act: activates human Apaf-1 apoptosome; O14727; Apaf-1 apoptosome caspase-3 activation, DEVD-Rh110 fluorescence; stronger effect = lower value; activity change, negative = activation, % at 20 µM; actives 0.31% (n = 330,000);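 active means activity change at or below -40% at 20 µM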
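Material: reconstituted apoptosome of Apaf-1, cytochrome c, caspase-9, procaspase-3; times: 30 min preincubation, 50 min reaction, room temperature; measured by: fluorescence, 540 nm emission, 480 nm excitation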
Rh110 act interf: counter-screen for Apaf-1 activators: fluorescence interference; shares compounds with Apaf-1 act; Rh110 fluorescence interference, quenched caspase reaction, Ex480/Em540; 980 tested, under 10 active; fluorescence interference (activity change), % at 20 µM, hits read low; AID 504616;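 active means mean activity change at or below -40% when tested at 20 µM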
Apaf-1 act conf: Apaf-1 (human) activation, single-dose confirmed; shares compounds with Apaf-1 act; activity change, negative = activation, % at 20 µM; actives 5% (n = 980); reconstituted apoptosome caspase-3 activity, DEVD-Rh110 fluorescence; stronger effect = lower value; AID 504617;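 active means mean activity change at or below -40%, meaning activation of 40% or more, at 20 µM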
Of the large screens only hits and unclear results are named; the others gave an inactive call (follow-up assays come after a bar, where shown).

Nc1cccc2nsnc12	none
CN(C)S(=O)(=O)c1cccc(NC(=O)COC(=O)/C=C/c2ccco2)c1	none
Clc1ccc(-c2nnc3sc(Cc4cccs4)nn23)cc1	none
NNC(=O)c1ccc(Cn2cc(Br)c(N)n2)cc1	Apaf-1 act -40 | Rh110 act interf inactive | Apaf-1 act conf inactive
C#CCOCCOCCOCCNc1nc(N2CCN(C(=O)[C@H]([C@@H](C)CC)n3cc([C@@H](N)Cc4ccc(O)cc4)nn3)CC2)nc(N2CCN(C(=O)[C@H](Cc3cc4ccccc4[nH]3)n3cc([C@@H](N)C(C)CC)nn3)CC2)n1 (stereo partly drawn)	none
O=c1cc(-c2ccc(F)cc2)[nH][nH]1	none
C#CCOCCOCCOCCNc1nc(N2CCN(C(=O)CCCCCCCCCCNC(=O)[C@@H](CCC(=O)O)n3cc(CCCCCN)nn3)CC2)nc(N2CCN(C(=O)CCCCCCCCCCNC(=O)[C@H](CCCCN)n3cc(C[C@@H](C)CC)nn3)CC2)n1	none
O=C(c1ccc2ncsc2c1)N1CCCC(C(F)(F)F)C1 (stereo not drawn)	none
O=C(C[C@H]1C[C@H](C(=O)N2CCCCC2)[C@@]2(CCc3ccccc3)c3[nH]c4cc(-c5ccco5)ccc4c3CCN2C1=O)NCCN1CCOCC1	none
COc1ccc(CC(=O)N(C)CC(=O)Nc2ccccc2C(F)(F)F)cc1S(=O)(=O)N1CCOCC1	none
CCN(CC(=O)Nc1ccc(OC)cc1)C(=O)C1CCN(C(=O)c2ccc(Cl)cc2)CC1	none
CC(=O)N=Cc1c(C)c(C#N)c(=O)n(C)c1O	none
Oc1c(Br)cc(/C=N/NC(=S)NCc2ccco2)cc1Br	Apaf-1 act -328.7 | Rh110 act interf inactive | Apaf-1 act conf inactive
CCN(CC(=O)Nc1ccc2c(c1)OCCO2)S(=O)(=O)c1ccc(C)cc1	Apaf-1 act -78 | Rh110 act interf inactive | Apaf-1 act conf inactive
O=C(NC(Cc1ccccc1)C(=O)NCc1ccccn1)c1ccco1 (stereo not drawn)	Apaf-1 act -187 | Rh110 act interf inactive | Apaf-1 act conf inactive
CNC[C@H](CC1CCCCC1)NC[C@H](Cc1ccccc1)NCCC12CC3CC(CC(C3)C1)C2	none
N#CCCN(C(=O)COC(=O)C12CC3CC(CC(O)(C3)C1)C2)c1ccc(F)cc1	none
O=C(CNC(=O)c1ccc(Br)cc1)c1ccc(Br)cc1	Apaf-1 act -463.3 | Rh110 act interf inactive | Apaf-1 act conf inactive
CC[C@@H](C)[C@@H]1CN([C@@H](CN2CCC[C@H]2CN2C(N)=NC[C@H]2C(C)C)C(C)C)C(=N)N1CCCC1CCCC1	none
C[n+]1ccccc1/C=N/O	none
Cc1ccccc1NC(=S)N/N=C/c1ccc(O)cc1O	Apaf-1 act -43 | Rh110 act interf inactive | Apaf-1 act conf inactive
CCN(CC)c1nc(N)c2c(N)nc(OC)cc2c1C#N	none
COc1ccc(/C=N/NC(=O)CNC(=O)/C=C/c2ccco2)cc1OC	Apaf-1 act -408 | Rh110 act interf inactive | Apaf-1 act conf inactive
O=C(Nc1ccc2ccccc2n1)Nc1cccs1	Apaf-1 act -58 | Rh110 act interf inactive | Apaf-1 act conf inactive
Cc1ccc(S(=O)(=O)NC(=O)Nc2ccccc2)cc1	Apaf-1 act -529 | Rh110 act interf inactive | Apaf-1 act conf inactive
O=C1CCc2ccc(OCCCCN3CCN(c4cccc(Cl)c4Cl)CC3)cc2N1	none
CCOc1ccc(C(=O)Nc2sc3c(c2C(=O)OC)CC(C)(C)NC3(C)C)cc1	none
Cc1cc(C(=O)Nc2ccccc2N2CCCCC2)no1	Apaf-1 act -512 | Rh110 act interf inactive | Apaf-1 act conf inactive
COC(=O)c1ccccc1N/C=C1\CCc2c(c(C)nn2-c2ccccn2)C1=O	none
CCC1CCc2sc(C(=O)NCC(c3ccc(OC)cc3)N3CCCC3)cc2C1 (stereo not drawn)	none
Cc1cccc(OCCCC(=O)NNC(=O)CCN2CCN(c3ccccc3)CC2)c1	Apaf-1 act -630 | Rh110 act interf inactive | Apaf-1 act conf inactive
CN(C)CCCN1c2ccccc2Sc2ccc(Cl)cc21	none
Cc1ccc2c(C)nc(Nc3nc(CSc4nc5ccccc5[nH]4)cc(=O)[nH]3)nc2c1	Apaf-1 act -71.4 | Rh110 act interf inactive | Apaf-1 act conf inactive
CCOc1ccc(S(=O)(=O)N2CCc3ccccc3C2)cc1	Apaf-1 act -120.1 | Rh110 act interf inactive | Apaf-1 act conf inactive
O=C1C(NS(=O)(=O)c2ccc(Cl)cc2)=C(N2CCCCC2)C(=O)c2ccccc21	none
O=C1C(Nc2ccccc2)=C(N2CCCCC2)C(=O)c2ccccc21	none
Cc1nc(SCc2ccccc2)c2oc3ccccc3c2n1	Apaf-1 act -159 | Rh110 act interf inactive | Apaf-1 act conf inactive
Cc1cc(C)nc(-n2nc(C)cc2NC(=O)CN2CCc3ccccc3C2)n1	none
OCCN1CCN(CCCN2c3ccccc3Sc3ccc(C(F)(F)F)cc32)CC1	none
CS(=O)(=O)N(CC(=O)N1CCc2ccccc2C1)c1cccc(Br)c1	Apaf-1 act -257.5 | Rh110 act interf inactive | Apaf-1 act conf inactive
COCCN1C=C2C(=O)C(C)(OC(=O)CCC(=O)OC)C(=O)C=C2C=C1C1CC1 (stereo not drawn)	none
CC(=O)c1ccc(NC(=S)Nc2cccc3ccccc23)cc1	none
CSc1nncc(/C(C)=N\Nc2cccc(C)c2)n1	none
Cc1cccc(N2CCN(C(=O)c3cc4cc(F)ccc4[nH]3)CC2)c1C	none
COc1ccc(/C=N/NC(=O)c2nn(-c3ccccc3)c(=O)c3c(N)scc23)cc1	none
CCCN1CCN(C(=O)C2CCN(S(=O)(=O)c3c(C)noc3/C=C/c3ccc(C)cc3)CC2)CC1	none
CCCc1[nH]nc2c1C(c1ccc(OC)c(CSC3=NCCS3)c1)C(C#N)=C(N)O2 (stereo not drawn)	none
CC(C)(C)c1cc(C(=O)N/N=C/c2ccc(-c3ccccc3[N+](=O)[O-])o2)n[nH]1	none
CCOC(=O)Nc1ccc2c(c1)N(C(=O)OCCN(C)C)c1ccccc1CC2	none
O=C(O)c1ccc2c3c(ncnc13)-c1ccccc1C2=O	none
Cc1ccc(S(=O)(=O)N2CCN(c3ccc([N+](=O)[O-])c4cccnc34)CC2)cc1	none
CCOc1cc(/C=C2/C(=O)N(c3ccccc3)N=C2C)ccc1OC(=O)c1cccs1	none
C#CCOCCOCCOCCNc1nc(N2CCN(C(=O)C([C@@H](C)O)n3cc([C@@H](N)CCCCN)nn3)CC2)nc(N2CCN(C(=O)[C@H](CCCN=C(N)N)n3cc(C(N)[C@@H](C)CC)nn3)CC2)n1 (stereo partly drawn)	none
CC(=O)c1ccc(OCCCC(=O)N2CCN(S(=O)(=O)c3ccc(C)cc3C)CC2)cc1	none
Cc1noc(C)c1C(=O)Nc1ccc(F)cc1F	Apaf-1 act -71 | Rh110 act interf inactive | Apaf-1 act conf inactive
Nc1ccc2nn(-c3cccc4ccccc34)nc2c1	none
